The record followed here is ChEMBL document CHEMBL4732243, “Design, synthesis, and structure activity relationship analysis of new betulinic acid derivatives as potent HIV inhibitors” (Eur J Med Chem, 2021).

The test system of data set [1] is MT4. Nature of the data set: Cytotoxicity against human MT4 cells assessed as reduction in cell viability incubated for 2 days by CytoTox-Glo cytotoxicity assay. Format: cell-based. Particulars: mt4, 48 h, time 2 day. The essentials:
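Mock-infected MT-4 cells cultured 2 days with a range of compound concentrations. Viability measured by CytoTox-Glo, following the kit protocol, as percent viable cells. CC50 is the concentration giving a 50% reduction in cell viability.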

In data set [2] the test system is Human immunodeficiency virus 1. Nature of the data set: Antiviral activity against HIV-1 NL4-3 infected in human MT4 cells assessed as reduction in p24 gag protein incubated for 4 days by ELISA. Format: functional, organism-based. As to conditions: Human immunodeficiency virus 1, NL4-3, MT4, 96 h. The essentials:
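MT-4 cells infected with HIV-1 NL4-3 at MOI 0.01, serial compound concentrations, in 96-well format. Supernatant p24 antigen measured by capture ELISA on day 4 post-infection. IC50 is the concentration that inhibits NL4-3 replication by 50%. Bevirimat run in parallel as the reference.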

Each structure is given as a SMILES string.

Take `C=C(C)[C@@H]1CC[C@]2(C(=O)N3CCN(C(=O)/C=C/c4ccc(Cl)cc4)CC3)CC[C@]3(C)[C@H](CC[C@@H]4[C@@]5(C)CC[C@H](OC(=O)CC(C)(C)C(=O)O)C(C)(C)[C@@H]5CC[C@]43C)[C@@H]12`: in data set [1], the CC50 is above 2000 nM. Further, the IC50 in data set [2] (read-out: IC50) is 360 nM; in data set [2] (read-out: pIC50 (converted)) it was 363 nM. On to `C=C(C)[C@@H]1CC[C@]2(C(=O)N3CCN(CCCCC(=O)N4CCN(c5cc(NCc6ccccc6)ncn5)CC4)CC3)CC[C@]3(C)[C@H](CC[C@@H]4[C@@]5(C)CC[C@H](OC(=O)CC(C)(C)C(=O)O)C(C)(C)[C@@H]5CC[C@]43C)[C@@H]12`, for which, in data set [1], the CC50 is above 2000 nM. Also, the IC50 in data set [2] (read-out: IC50) came out at 12 nM.

For `C=C(C)[C@@H]1CC[C@]2(C(=O)N3CCN(C(=O)/C=C/c4ccc5c(c4)OCCO5)CC3)CC[C@]3(C)[C@H](CC[C@@H]4[C@@]5(C)CC[C@H](OC(=O)CC(C)(C)C(=O)O)C(C)(C)[C@@H]5CC[C@]43C)[C@@H]12`, the CC50 in data set [1] was above 2000 nM. Besides, the IC50 is 50 nM in data set [2] (read-out: IC50) and 50.1 nM in data set [2] (read-out: pIC50 (converted)).

On to `C=C(C)[C@@H]1CC[C@]2(C(=O)N3CCN(C(=O)/C=C/c4ccc(OCOC)c(OCCCCCCCC)c4)CC3)CC[C@]3(C)[C@H](CC[C@@H]4[C@@]5(C)CC[C@H](OC(=O)CC(C)(C)C(=O)O)C(C)(C)[C@@H]5CC[C@]43C)[C@@H]12`, for which the IC50 in data set [2] (read-out: IC50) is above 1000 nM. Regarding `C=C(C)[C@@H]1CC[C@]2(C(=O)O)CC[C@]3(C)[C@H](CC[C@@H]4[C@@]5(C)CC[C@H](OC(=O)CC(C)(C)C(=O)O)C(C)(C)[C@@H]5CC[C@]43C)[C@@H]12` [BEVIRIMAT], the CC50 in data set [1] was above 2000 nM. Consider `C=C(C)[C@@H]1CC[C@]2(C(=O)CC(=O)CC(C)(C)C(=O)O)CC[C@]3(C)[C@H](CC[C@@H]4[C@@]5(C)CC[C@H](OC(=O)/C=C/c6ccc(OCOC)c(OCOC)c6)C(C)(C)[C@@H]5CC[C@]43C)[C@@H]12`, for which, in data set [2] (read-out: IC50), the IC50 was above 1000 nM. As to `C=C(C)[C@@H]1CC[C@]2(C(=O)N3CCN(C(=O)/C=C/c4ccc(O)c(OCc5cccc(Cl)c5)c4)CC3)CC[C@]3(C)[C@H](CC[C@@H]4[C@@]5(C)CC[C@H](OC(=O)CC(C)(C)C(=O)O)C(C)(C)[C@@H]5CC[C@]43C)[C@@H]12`, the cytotoxic concentration (CC50) in data set [1] is above 2000 nM. Moreover, the IC50 in data set [2] (read-out: IC50) stood at 190 nM. Regarding `C=C(C)[C@@H]1CC[C@]2(C(=O)N3CCN(C(=O)/C=C/c4ccc(OC)c(OC)c4)CC3)CC[C@]3(C)[C@H](CC[C@@H]4[C@@]5(C)CC[C@H](OC(=O)CC(C)(C)C(=O)O)C(C)(C)[C@@H]5CC[C@]43C)[C@@H]12`, the CC50 in data set [1] was above 2000 nM.

On to `C=C(C)[C@@H]1CC[C@]2(C(=O)N3CCN(C(=O)/C=C/c4ccc(OCCCCCCCC)c(OC)c4)CC3)CC[C@]3(C)[C@H](CC[C@@H]4[C@@]5(C)CC[C@H](OC(=O)CC(C)(C)C(=O)O)C(C)(C)[C@@H]5CC[C@]43C)[C@@H]12`, for which, in data set [2] (read-out: IC50), the IC50 is above 1000 nM. As for `C=C(C)[C@@H]1CC[C@]2(C(=O)N3CCN(C(=O)/C=C/c4cc(OC)c(OC)c(OC)c4)CC3)CC[C@]3(C)[C@H](CC[C@@H]4[C@@]5(C)CC[C@H](OC(=O)CC(C)(C)C(=O)O)C(C)(C)[C@@H]5CC[C@]43C)[C@@H]12`, the CC50 in data set [1] is above 2000 nM. Also, the IC50 in data set [2] (read-out: IC50) is 41 nM; in data set [2] (read-out: pIC50 (converted)), 40.7 nM. In the same order, the values of `C=C(C)[C@@H]1CC[C@]2(C(=O)N3CCN(C(=O)/C=C/c4ccc([N+](=O)[O-])cc4)CC3)CC[C@]3(C)[C@H](CC[C@@H]4[C@@]5(C)CC[C@H](OC(=O)CC(C)(C)C(=O)O)C(C)(C)[C@@H]5CC[C@]43C)[C@@H]12` are above 2000 nM, 110 nM and 110 nM. In the same order, the values of `C=C(C)[C@@H]1CC[C@]2(C(=O)N3CCN(C(=O)CC(C)(C)C(=O)O)CC3)CC[C@]3(C)[C@H](CC[C@@H]4[C@@]5(C)CC[C@H](ON6CCN(C(=O)CC(C)(C)C(=O)O)CC6)C(C)(C)[C@@H]5CC[C@]43C)[C@@H]12` are above 2000 nM, 14 nM and 14.1 nM. In the same order, the values of `C=C(C)[C@@H]1CC[C@]2(C(=O)N3CCN(C(=O)/C=C/c4ccc(N(C)C)cc4)CC3)CC[C@]3(C)[C@H](CC[C@@H]4[C@@]5(C)CC[C@H](OC(=O)CC(C)(C)C(=O)O)C(C)(C)[C@@H]5CC[C@]43C)[C@@H]12` are above 2000 nM, 27 nM and 26.9 nM. Consider `C=C(C)[C@@H]1CC[C@]2(C(=O)OCCCCCCCCN3CCN(C(=O)/C=C/c4ccc5c(c4)OCO5)CC3)CC[C@]3(C)[C@H](CC[C@@H]4[C@@]5(C)CC[C@H](OC(=O)CC(C)(C)C(=O)O)C(C)(C)[C@@H]5CC[C@]43C)[C@@H]12`, for which the IC50 in data set [2] (read-out: IC50) was above 1000 nM. For the compound `C=C(C)[C@@H]1CC[C@]2(C(=O)N3CCN(C(=O)/C(=C/c4ccc5c(c4)OCO5)CC)CC3)CC[C@]3(C)[C@H](CC[C@@H]4[C@@]5(C)CC[C@H](OC(=O)CC(C)(C)C(=O)O)C(C)(C)[C@@H]5CC[C@]43C)[C@@H]12`, the CC50 in data set [1] is above 2000 nM. In addition, the IC50 in data set [2] (read-out: IC50) is 130 nM; in data set [2] (read-out: pIC50 (converted)), 129 nM.

`C=C(C)[C@@H]1CC[C@]2(C(=O)N3CCN(C(=O)/C=C/c4ccc(OC)cc4)CC3)CC[C@]3(C)[C@H](CC[C@@H]4[C@@]5(C)CC[C@H](OC(=O)CC(C)(C)C(=O)O)C(C)(C)[C@@H]5CC[C@]43C)[C@@H]12`: the CC50 in data set [1] is above 2000 nM. Also, the results for the IC50 in data set [2] (read-out: IC50) and in data set [2] (read-out: pIC50 (converted)) were 76 nM and 75.9 nM, respectively.

Take `C=C(C)[C@@H]1CC[C@]2(C(=O)OCCCOC(=O)/C=C/c3ccc(N(C)C)cc3)CC[C@]3(C)[C@H](CC[C@@H]4[C@@]5(C)CC[C@H](OC(=O)CC(C)(C)C(=O)O)C(C)(C)[C@@H]5CC[C@]43C)[C@@H]12`: in data set [2] (read-out: IC50), the IC50 is above 1000 nM.

As for `C=C(C)[C@@H]1CC[C@]2(C(=O)O)CC[C@]3(C)[C@H](CC[C@@H]4[C@@]5(C)CC[C@H](OC(=O)/C=C/c6ccc7c(c6)OCO7)C(C)(C)[C@@H]5CC[C@]43C)[C@@H]12`, the IC50 in data set [2] (read-out: IC50) was above 1000 nM. For `C=C(C)[C@@H]1CC[C@]2(CN3CCN(C(=O)/C=C/c4ccc5c(c4)OCO5)CC3)CC[C@]3(C)[C@H](CC[C@@H]4[C@@]5(C)CC[C@H](OC(=O)CC(C)(C)C(=O)O)C(C)(C)[C@@H]5CC[C@]43C)[C@@H]12`, the IC50 in data set [2] (read-out: IC50) was above 1000 nM. The same measure, in the same setting: the value for `C=C(C)[C@@H]1CC[C@]2(C(=O)CC(C)=O)CC[C@]3(C)[C@H](CC[C@@H]4[C@@]5(C)CC[C@H](OC(=O)/C=C/N6CCN(C(=O)OC(C)(C)C)CC6)C(C)(C)[C@@H]5CC[C@]43C)[C@@H]12` was above 1000 nM. Regarding `C=C(C)[C@@H]1CC[C@]2(C(=O)CC(=O)CC(C)(C)C(=O)O)CC[C@]3(C)[C@H](CC[C@@H]4[C@@]5(C)CC[C@H](OC(=O)/C=C/N6CCN(C(=O)OC(C)(C)C)CC6)C(C)(C)[C@@H]5CC[C@]43C)[C@@H]12`, the IC50 in data set [2] (read-out: IC50) was above 1000 nM. On the same count and under the same terms, the value for `C=C(C)[C@@H]1CC[C@]2(C(=O)N3CCN(C(=O)/C=C/c4ccc(O)c(OCCCCCCCC)c4)CC3)CC[C@]3(C)[C@H](CC[C@@H]4[C@@]5(C)CC[C@H](OC(=O)CC(C)(C)C(=O)O)C(C)(C)[C@@H]5CC[C@]43C)[C@@H]12` was above 1000 nM.

As to `C=C(C)[C@@H]1CC[C@]2(C(=O)N3CCN(C(=O)/C=C/c4ccc(OCc5cccc(Cl)c5)c(OC)c4)CC3)CC[C@]3(C)[C@H](CC[C@@H]4[C@@]5(C)CC[C@H](OC(=O)CC(C)(C)C(=O)O)C(C)(C)[C@@H]5CC[C@]43C)[C@@H]12`, the IC50 in data set [2] (read-out: IC50) is above 1000 nM. Still for that read-out and setting: the value for `C=C(C)[C@@H]1CC[C@]2(C(=O)O)CC[C@]3(C)[C@H](CC[C@@H]4[C@@]5(C)CC[C@H](OC(=O)/C=C/c6ccc(OCOC)c(OCOC)c6)C(C)(C)[C@@H]5CC[C@]43C)[C@@H]12` was above 1000 nM.

In the case of `C=C(C)[C@@H]1CC[C@]2(C(=O)N3CCN(CCCCC(=O)N4CCN(C(=O)/C=C/c5ccc6c(c5)OCO6)CC4)CC3)CC[C@]3(C)[C@H](CC[C@@H]4[C@@]5(C)CC[C@H](OC(=O)CC(C)(C)C(=O)O)C(C)(C)[C@@H]5CC[C@]43C)[C@@H]12`, the CC50 in data set [1] is above 2000 nM. As to `C=C(C)[C@@H]1CC[C@]2(C(=O)N3CCN(C(=O)/C=C/c4ccc(OCOC)c(OCOC)c4)CC3)CC[C@]3(C)[C@H](CC[C@@H]4[C@@]5(C)CC[C@H](OC(=O)CC(C)(C)C(=O)O)C(C)(C)[C@@H]5CC[C@]43C)[C@@H]12`, in data set [1], the CC50 is above 2000 nM. As for `C=C(C)[C@@H]1CC[C@]2(C(=O)N3CCN(C(=O)CC(C)(C)C(=O)O)CC3)CC[C@]3(C)[C@H](CC[C@@H]4[C@@]5(C)CC[C@H](O)C(C)(C)[C@@H]5CC[C@]43C)[C@@H]12`, the IC50 in data set [2] (read-out: IC50) was above 1000 nM.

Regarding `C=C(C)[C@@H]1CC[C@]2(C(=O)N3CCN(C(=O)CC(C)(C)C(=O)O)CC3)CC[C@]3(C)[C@H](CC[C@@H]4[C@@]5(C)CC[C@H](Oc6ccc7c(c6)OCO7)C(C)(C)[C@@H]5CC[C@]43C)[C@@H]12`, the IC50 in data set [2] (read-out: IC50) was above 1000 nM. Still for that read-out and setting: the value for `C=C(C)[C@@H]1CC[C@]2(C(=O)N3CCN(C(=O)CC(C)(C)C(=O)O)CC3)CC[C@]3(C)[C@H](CC[C@@H]4[C@@]5(C)CC[C@H](OC(=O)/C=C/c6ccc7c(c6)OCO7)C(C)(C)[C@@H]5CC[C@]43C)[C@@H]12` was above 1000 nM; that for `C=C(C)[C@@H]1CC[C@]2(C(=O)N3CCN(C(=O)/C=C/c4ccc(OCCCCCCCC)c(OCCCCCCCC)c4)CC3)CC[C@]3(C)[C@H](CC[C@@H]4[C@@]5(C)CC[C@H](OC(=O)CC(C)(C)C(=O)O)C(C)(C)[C@@H]5CC[C@]43C)[C@@H]12` was above 1000 nM.
